{"data": "Assay results from different studies", "technique": "competition with immobilised ligand", "RPS6KA1 C-terminal kinase domain": "Ribosomal protein S6 kinase alpha-1, C-terminal kinase domain (RPS6KA1, Homo sapiens, UniProt Q15418)", "RPS6KA1 N-terminal kinase domain": "Ribosomal protein S6 kinase alpha-1, N-terminal kinase domain (RPS6KA1, Homo sapiens, UniProt Q15418)", "note": "Protocols differ between the studies behind these lines."}
{"SMILES": "O=C(NCC1CCOCC1)c1n[nH]cc1NC(=O)c1c(F)cccc1F", "target": "RPS6KA1 C-terminal kinase domain", "read-out": "binding", "tested at": "1 µM", "remaining binding [%]": 93}
{"SMILES": "CN(C)c1ncnc(-c2ccc3nc(Nc4cc(CN5CCN(C(=O)CC(F)(F)F)CC5)ccn4)[nH]c3c2)c1Cl", "target": "RPS6KA1 C-terminal kinase domain", "read-out": "cell-free assay", "tested at": "1 µM", "remaining binding [%]": 98}
{"SMILES": "O=C(c1ccc(Nc2nccc(-c3cc4ccccc4s3)n2)cc1)N1CCC(N2CCCC2)CC1", "target": "RPS6KA1 C-terminal kinase domain", "read-out": "binding", "tested at": "1 µM", "remaining binding [%]": 60}
{"SMILES": "C=CC(=O)N1CCC(C(=O)NCC(=O)N2CCN(c3nc(-c4cnc(N)nc4C(F)F)nc(N4CCOCC4)n3)CC2)CC1", "target": "RPS6KA1 N-terminal kinase domain", "read-out": "binding", "tested at": "1 µM", "remaining binding [%]": 100}
{"SMILES": "CCN1CCN(Cc2ccc(C(=O)Nc3ccc(C)c(Oc4ccc5c(c4)CC(=O)N5)c3)cc2C(F)(F)F)CC1", "target": "RPS6KA1 N-terminal kinase domain", "read-out": "binding", "tested at": "1 µM", "remaining binding [%]": 91}
{"SMILES": "C[C@@H](c1ccc(-n2cnc3c(N)ncnc32)cc1)N1CCc2nn(C)c(Cc3ccccc3)c2C1=O", "target": "RPS6KA1 C-terminal kinase domain", "read-out": "binding", "tested at": "0.1 µM", "remaining binding [%]": 100}
{"SMILES": "CC(=O)c1c(NS(C)(=O)=O)c2cc(-c3ccc(Cl)cc3)c(-c3ccc(Cl)cc3Cl)nc2n(C)c1=O", "target": "RPS6KA1 C-terminal kinase domain", "read-out": "cell-free assay", "tested at": "1 µM", "remaining binding [%]": 88}
{"SMILES": "C[C@H]1CCN(c2nccc(-c3cnn4ncccc34)n2)C1", "target": "RPS6KA1 N-terminal kinase domain", "read-out": "binding", "tested at": "1 µM", "remaining binding [%]": 94}
{"SMILES": "Nc1ncc2c(n1)-c1c([nH]c3ccc(C#CC4CC4)cc13)CCCC2", "target": "RPS6KA1 N-terminal kinase domain", "read-out": "binding", "tested at": "1 µM", "remaining binding [%]": 90}
{"SMILES": "Cc1cnn2ncc(-c3ccnc(N(C)C)n3)c2c1", "target": "RPS6KA1 N-terminal kinase domain", "read-out": "binding", "tested at": "1 µM", "remaining binding [%]": 100}
{"SMILES": "CNC(=O)[C@@H]1CC[C@@H](n2c(-c3ccc4cnccc4c3)nc3ccc(C(=O)NCc4cccc(C(N)=O)c4)cc32)C1", "target": "RPS6KA1 C-terminal kinase domain", "read-out": "binding", "tested at": "1 µM", "remaining binding [%]": 100}
{"SMILES": "CO[C@@H](C)c1c(Nc2ccc([C@@H](N(C)C(=O)C3CCS(=O)(=O)CC3)C(F)(F)F)cc2)cnc2cc(Cl)nn12", "target": "RPS6KA1 C-terminal kinase domain", "read-out": "cell-free assay", "tested at": "1 µM", "remaining binding [%]": 99}
{"SMILES": "O=C(NCCCN1CCOCC1)c1ccc(Nc2nccc(-c3cc4ccccc4s3)n2)cc1", "target": "RPS6KA1 C-terminal kinase domain", "read-out": "binding", "tested at": "1 µM", "remaining binding [%]": 54}
{"SMILES": "C[C@@H]1CN(c2cc(-c3n[nH]c4ccc(OC5(C)CC5)cc34)ncn2)C[C@H](C)O1", "target": "RPS6KA1 N-terminal kinase domain", "read-out": "cell-free assay", "tested at": "0.1 µM", "remaining binding [%]": 97}
{"SMILES": "F[C@@H]1CCN(c2nccc(-c3cnn4ncccc34)n2)C1", "target": "RPS6KA1 N-terminal kinase domain", "read-out": "binding", "tested at": "1 µM", "remaining binding [%]": 100}
{"SMILES": "COc1cc(-c2cn(C3CCc4c(F)cccc4N(CC(F)(F)F)C3=O)nn2)ccc1-n1cnc(C)c1 (stereo not shown)", "target": "RPS6KA1 C-terminal kinase domain", "read-out": "cell-free assay", "tested at": "1 µM", "remaining binding [%]": 100}
{"SMILES": "O=C(NCCCN1CCOCC1)c1ccc(Nc2ncc(Cl)c(-c3ccc(Cl)s3)n2)cc1", "target": "RPS6KA1 N-terminal kinase domain", "read-out": "binding", "tested at": "1 µM", "remaining binding [%]": 55}
{"SMILES": "COc1ncc2cc3ccccc3nc2c1C#N", "target": "RPS6KA1 N-terminal kinase domain", "read-out": "cell-free assay", "tested at": "5 µM", "remaining binding [%]": 91}
{"SMILES": "O=C(Nc1cccnn1)N1CC(C/C=C/c2cncc(Oc3ccc(C(F)(F)F)cn3)n2)C1", "target": "RPS6KA1 C-terminal kinase domain", "read-out": "cell-free assay", "tested at": "1 µM", "remaining binding [%]": 92}
{"SMILES": "N[C@@H]1CCN(c2nccc(-c3cnn4ncccc34)n2)C1", "target": "RPS6KA1 N-terminal kinase domain", "read-out": "binding", "tested at": "1 µM", "remaining binding [%]": 100}
{"SMILES": "O=C(c1ccc(Nc2ncc(Cl)c(-c3ccc(Cl)s3)n2)cc1)N1CCC(N2CCCC2)CC1", "target": "RPS6KA1 C-terminal kinase domain", "read-out": "binding", "tested at": "1 µM", "remaining binding [%]": 72}
{"SMILES": "O=C(Nc1c[nH]nc1C(=O)NC1CCNCC1)c1cc(F)cc(F)c1", "target": "RPS6KA1 C-terminal kinase domain", "read-out": "binding", "tested at": "1 µM", "remaining binding [%]": 100}
{"SMILES": "CS(=O)(=O)NCC[C@H](NC(=O)c1cncc2c1cnn2-c1ccc(F)cc1)c1ccnc(S(C)(=O)=O)c1", "target": "RPS6KA1 N-terminal kinase domain", "read-out": "cell-free assay", "tested at": "1 µM", "remaining binding [%]": 100}
{"SMILES": "c1cncc(-c2cccc(Nc3nccc(NC4CCCCC4)n3)c2)c1", "target": "RPS6KA1 C-terminal kinase domain", "read-out": "binding", "tested at": "10 µM", "remaining binding [%]": 99}
{"SMILES": "COc1cnc(Nc2cccc(S(N)(=O)=O)c2)nc1N1CCN(c2ccccc2)C(=O)C1", "target": "RPS6KA1 C-terminal kinase domain", "read-out": "binding", "tested at": "1 µM", "remaining binding [%]": 92}
{"SMILES": "O=C(c1ccc(Nc2ncc(Cl)c(-c3cc4ccccc4s3)n2)cc1)N1CCC(N2CCCC2)CC1", "target": "RPS6KA1 C-terminal kinase domain", "read-out": "binding", "tested at": "1 µM", "remaining binding [%]": 82}
{"SMILES": "CN(CCCC(F)(F)F)c1nccc(-c2cnn3ncccc23)n1", "target": "RPS6KA1 C-terminal kinase domain", "read-out": "binding", "tested at": "1 µM", "remaining binding [%]": 100}
{"SMILES": "COc1cnc(Nc2cccc(S(N)(=O)=O)c2)nc1N1CCN(c2ccccc2)CC1", "target": "RPS6KA1 N-terminal kinase domain", "read-out": "binding", "tested at": "1 µM", "remaining binding [%]": 100}
{"SMILES": "O=C(NCc1ncc(C(F)(F)F)cc1Cl)c1ccc2c(c1)C1(CCS(=O)(=O)CC1)[C@H](C1CC1)N2S(=O)(=O)c1ccc(F)cc1", "target": "RPS6KA1 C-terminal kinase domain", "read-out": "cell-free assay", "tested at": "1 µM", "remaining binding [%]": 99}
{"SMILES": "CN(c1nccc(-c2cnn3ncccc23)n1)C1CC1", "target": "RPS6KA1 C-terminal kinase domain", "read-out": "binding", "tested at": "1 µM", "remaining binding [%]": 100}
{"SMILES": "FC(F)(F)Oc1cccc(-c2cnc3ccc(-c4ccncc4)nn23)c1", "target": "RPS6KA1 C-terminal kinase domain", "read-out": "binding", "tested at": "5 µM", "remaining binding [%]": 41}
